CASP6 VEID inh: blocks human caspase-6 cleavage activity; P55212; purified caspase-6, Z-VEID-R110 cleavage fluorescence; inhibition, % at 12.5 µM; 0.53% of 350,000 active; AID 686996;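 active = mean inhibition across replicates at least about 35%, with every replicate also reaching that limit, limit read from the data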;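 also: 0% = median of neutral control wells and 100% = no fluorescence left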
SIRT5 inh: blocks human SIRT5 desuccinylation of peptide. AID 652115. Q9NXA8. 1.1% of 330,000 active. Purified SirT5, succinyl-peptide AMC, trypsin-coupled fluorescence. inhibition, % at 15 µM; in the data active = inhibition above about 15%
Target sequence (Q9NXA8 whole entry, looked up): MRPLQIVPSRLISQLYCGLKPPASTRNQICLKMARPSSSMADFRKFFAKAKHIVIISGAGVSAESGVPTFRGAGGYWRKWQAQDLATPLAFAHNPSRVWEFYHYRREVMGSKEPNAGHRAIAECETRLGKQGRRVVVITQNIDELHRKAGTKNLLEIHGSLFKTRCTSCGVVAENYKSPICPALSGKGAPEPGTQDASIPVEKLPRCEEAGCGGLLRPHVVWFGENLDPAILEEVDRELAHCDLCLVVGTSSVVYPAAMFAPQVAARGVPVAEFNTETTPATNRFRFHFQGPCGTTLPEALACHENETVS
UCH37 inh: blocks the human deubiquitinase UCH37. purified proteasome/UCH37, Ub-AMC cleavage fluorescence. inhibition, % (no concentration beside the values). 0.33% of 330,000 active. AID 588478;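 active = mean inhibition over replicate wells above about 20%, limit read from the data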;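 also: 0% = compound-free wells with enzyme and 100% = wells lacking proteasome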
Target sequence (Q9Y5K5 whole entry, looked up): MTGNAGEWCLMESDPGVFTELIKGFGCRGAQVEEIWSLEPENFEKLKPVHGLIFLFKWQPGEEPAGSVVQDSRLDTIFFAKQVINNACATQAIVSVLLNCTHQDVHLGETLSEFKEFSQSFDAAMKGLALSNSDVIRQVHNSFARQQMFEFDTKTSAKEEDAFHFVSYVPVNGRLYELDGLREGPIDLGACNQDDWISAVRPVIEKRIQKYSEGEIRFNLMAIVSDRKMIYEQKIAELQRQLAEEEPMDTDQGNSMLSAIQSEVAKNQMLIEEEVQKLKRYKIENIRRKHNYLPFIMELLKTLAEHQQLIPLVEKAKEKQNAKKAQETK
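system = Proteasome-associated human UCH37 deubiquitinase | amount = 0.15 nM proteasome as dispensed | medium = pH 7.4 Tris-HCl (50 mM) with ovalbumin, ATP-MgCl2, DTT | incubation = 30 min preincubation with enzyme, 25 min cleavage at room temperature | detection = AMC fluorescence 355/460 nm | read-out basis = percent inhibition | controls = no-proteasome and no-compound wells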
FGF22 binding: FGF22 (human) thermal shift binding; 1.5% of 340,000 active; Q9HCT0; recombinant FGF22 thermal shift, SYPRO orange fluorescence; percent of sucrose octasulfate shift, DMSO zero; activity (Tm shift, normalised), % at 9.99 µM;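 active = mean Tm shift, scaled 0 neutral to 100 positive control, at about 1.3% or above, every replicate too, limit read from the data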
NSD2 HMT inh: NSD2 (human) methyltransferase inhibition; NSD2 peptide methylation, AlphaScreen, 120 min; inhibition, % at 12.5 µM; 0.54% of 310,000 active; AID 743445; in the data active = inhibition above about 50%
Starred values were filed as active, the others as inactive. In the library only some 2.6% were active in any assay of this set; here they are far more common.

CCOC(=O)CNC(=O)c1ccccc1Br was read as UCH37 inh -1.6 and NSD2 HMT inh 0.4.
CC1=C(C(=O)N2CCOCC2)CC(CC(=O)NCC2CCCCC2)C(=O)N1CCC1=CCCCC1 (stereo not given) was read as CASP6 VEID inh 2.1, SIRT5 inh 22.6* and FGF22 binding 0.0.
`CCCN1C[C@H](C)[C@H](OC)CN(C)C(=O)c2cc(NC(=O)c3ccc(F)cc3)ccc2OC[C@H]1C` gave CASP6 VEID inh 0.1, SIRT5 inh 16.2* and FGF22 binding 0.0.
N#Cc1c(Nc2ccc(F)cc2)sc(C(=O)c2ccccc2)c1N was read as CASP6 VEID inh 7.0, SIRT5 inh 2.2, UCH37 inh -0.9, FGF22 binding 43.0* and NSD2 HMT inh 0.9.
CN(C)/C=C/C(=O)c1ccc(Cl)c([N+](=O)[O-])c1 was read as CASP6 VEID inh 0.0, SIRT5 inh 16.6*, UCH37 inh 14.2, FGF22 binding 42.8 and NSD2 HMT inh -2.1.
COc1ccc(S(=O)(=O)N(C)C[C@@H]2OCCCC[C@H](C)Oc3ccc(NS(=O)(=O)c4ccc(C)cc4)cc3C(=O)N([C@@H](C)CO)C[C@H]2C)cc1 was read as CASP6 VEID inh -2.4, SIRT5 inh 3.6 and FGF22 binding -0.4.
Screening CCOCCOc1cc(NCc2ccccc2)c2ncn(C(C)C)c2c1 returned CASP6 VEID inh 41.1*, UCH37 inh 1.0 and FGF22 binding -0.1.
Screening C[C@@H]1CCCCO[C@@H](CN(C)S(=O)(=O)c2ccc(F)cc2)[C@@H](C)CN([C@H](C)CO)C(=O)c2cc(NS(=O)(=O)c3cccs3)ccc2O1 returned CASP6 VEID inh -5.3, SIRT5 inh -0.6 and FGF22 binding 0.9.
`COc1ccc(NC(=O)[C@@H](NC(N)=O)C(C)C)cc1Cl` gave CASP6 VEID inh -1.1, SIRT5 inh -2.5, UCH37 inh 0.2, FGF22 binding 43.8* and NSD2 HMT inh -0.9.
`Cn1cc(Br)c(C(=O)Nc2sc3c(c2C#N)CCC3)n1` gave CASP6 VEID inh 2.8, SIRT5 inh -1.6, UCH37 inh -93.6, FGF22 binding -0.2 and NSD2 HMT inh 20.2.
Cc1ccccc1C(=O)NCCn1cc(SCC(=O)NCC2CCCO2)c2ccccc21 (stereo not given) was read as CASP6 VEID inh 41.5*, SIRT5 inh -2.5, UCH37 inh 0.0, FGF22 binding -0.2 and NSD2 HMT inh -1.8.
Cc1nnc(NN=Cc2ccc(Br)cc2)n1N was read as UCH37 inh 3.8.
For C[C@@H]1CN([C@@H](C)CO)C(=O)c2cc(-c3ccc(F)cc3)cnc2O[C@H]1CN(C)C(=O)CN(C)C the results were CASP6 VEID inh 5.1, SIRT5 inh 1.9 and FGF22 binding 0.1.
`C[C@@H]1CN([C@@H](C)CO)S(=O)(=O)c2ccc(C#CC3CCCC3)cc2O[C@H]1CN(C)C(=O)Cc1ccccc1` gave CASP6 VEID inh 2.1, SIRT5 inh 2.2 and FGF22 binding 0.2.
Screening Cc1ccc(S(=O)(=O)N(C)C[C@H]2OCCCC[C@H](C)Oc3ccc(NS(=O)(=O)c4ccc(Cl)cc4)cc3C(=O)N([C@H](C)CO)C[C@@H]2C)cc1 returned CASP6 VEID inh 2.1, SIRT5 inh 24.0* and FGF22 binding 0.1.
`O=S(=O)(c1ccc(F)cc1)N1CCCCN2[C@H](CO)[C@H](c3ccc(-c4ccccc4F)cc3)[C@@H]2C1` gave CASP6 VEID inh -2.3, SIRT5 inh 20.0* and FGF22 binding 0.2.
`CCOC(=O)COc1ccc(Br)cc1/C=C\c1[nH]c(=O)[nH]c(=O)c1[N+](=O)[O-]` gave CASP6 VEID inh 56.4*, SIRT5 inh 2.5, UCH37 inh 18.5, FGF22 binding 0.5 and NSD2 HMT inh 31.3.
C[C@H](NC(=O)C[C@@H]1C=C[C@@H](NC(=O)C2CCOCC2)[C@H](CO)O1)c1ccccc1 was read as CASP6 VEID inh 7.1, SIRT5 inh -1.0 and FGF22 binding 0.0.
Screening OCCC1CN(Cc2nc3c(s2)CCCC3)CCN1CCc1ccccc1 (stereo not given) returned CASP6 VEID inh 2.4, SIRT5 inh 2.1, UCH37 inh 0.4, FGF22 binding 43.5* and NSD2 HMT inh 1.7.
CO[C@@H]1CN(C)C(=O)c2cc(NS(C)(=O)=O)ccc2OC[C@@H](C)N(CC2CCOCC2)C[C@H]1C was read as CASP6 VEID inh 1.1 and SIRT5 inh -1.1.
Screening CCc1cc2c(SCC(=O)O)ncnc2s1 returned CASP6 VEID inh 1.1, SIRT5 inh 2.0, UCH37 inh 1.5, FGF22 binding 0.1 and NSD2 HMT inh 0.9.
CS(=O)(=O)Nc1ccc2c(c1)[C@@H]1C[C@@H](CC(=O)NCCc3ccccc3)O[C@@H](CO)[C@@H]1O2 was read as CASP6 VEID inh 2.4, SIRT5 inh -1.4 and FGF22 binding -0.2.
For CCC/C(=C1/c2ccccc2C(=O)N1c1ccccc1)c1ccc2c(c1)OCO2 the results were CASP6 VEID inh -2.7, UCH37 inh 2.7 and FGF22 binding 0.1.
O=C(C[C@@H]1CC[C@@H](NC(=O)C2CC2)[C@@H](CO)O1)NC1CCC1 was read as CASP6 VEID inh -0.3, SIRT5 inh -0.1 and FGF22 binding 0.0.
For CCOc1ccc(N/C=C/C(=O)c2ccc(OC)c(OC)c2)cc1 the results were CASP6 VEID inh -2.2, SIRT5 inh 3.9, UCH37 inh -11.1, FGF22 binding 0.1 and NSD2 HMT inh 0.2.
`CO[C@H]1CN(C)C(=O)c2cccc(C#N)c2OC[C@H]2O[C@H](CC[C@@H]2OC)CCN(C)C(=O)[C@H]1C` gave CASP6 VEID inh -15.0, SIRT5 inh 21.3* and FGF22 binding -0.2.
C[C@@H]1CN([C@@H](C)CO)C(=O)Cc2cc(NC(=O)NC3CCCCC3)ccc2O[C@H]1CN(C)Cc1ccc(Cl)c(Cl)c1 was read as CASP6 VEID inh 1.3, SIRT5 inh -1.7 and FGF22 binding -0.1.
Cc1ccccc1-c1cc(C(=O)NCc2cccc(C(F)(F)F)c2)nn1CC1CC(c2cccc([N+](=O)[O-])c2)=NO1 (stereo not given) was read as CASP6 VEID inh 0.5, UCH37 inh 34.8* and FGF22 binding 0.0.
For COCC(=O)Nc1ccc2c(c1)C(=O)N(C)C[C@H](OC)[C@@H](C)CN(Cc1ccccc1F)[C@@H](C)CO2 the results were CASP6 VEID inh -5.4, SIRT5 inh 5.4 and FGF22 binding -0.2.
`COc1ccc(-n2c(C)c(C(C)=O)c(C(C)=O)c2C)cc1` gave CASP6 VEID inh 38.7*, SIRT5 inh 2.8, UCH37 inh 3.7, FGF22 binding 0.2 and NSD2 HMT inh 2.0.
CC(=O)N(C[C@H]1N[C@H](CO)[C@@H]1c1ccc(-c2cncnc2)cc1)C1CCCC1 was read as SIRT5 inh -1.4.

Screens (PubChem)
